Measured values: ChEMBL document CHEMBL3244396, “Synthesis and antileukemic activity of 5-substituted 2,3-dihydro-6,7-bis(hydroxymethyl)-1H-pyrrolizine diesters” (J Med Chem, 1977)

Assays:
L1210 [1] = assay: Antileukemic activity against mouse L1210 cells allografted in female BDF1 mouse assessed as host mean survival time at 25 mg/kg, ip administered daily for 9 days as Klucel suspension starting 24 hrs after tumor inoculation relative to control; format: functional; details: route intraperitoneal
Procedure, shortened: (§1)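 L1210 leukemia given as an ascitic fluid cell inoculum, ip, to mice of the strain and sex in each line. Test material was given ip for nine daily doses starting 24 h after inoculation, in a Klucel (hydroxypropylcellulose) suspension. Read-out is mean survival time as %T/C versus controls, with >125 taken as significant.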

Mus musculus [2] = assay: Toxicity in female BDF1 mouse allografted with mouse P388 cells assessed as animal survival at 25 mg/kg, ip administered daily for 9 days as Klucel suspension starting 24 hrs after tumor inoculation; format: organism-based; design: dose 25 mg/kg, route intraperitoneal; details: in vivo
Procedure, shortened: (§2)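 P-388 leukemia ascitic fluid inoculated ip. Compound given ip as a suspension in Klucel (hydroxypropylcellulose), once daily for nine doses beginning 24 h post-inoculation. Acute toxicity assessed as toxicity-day survivors per group. Survival was followed up to 30 days, with 30-day survival counted as "cure". Follows NCI screening protocols.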

L1210 [3] = assay: Antileukemic activity against mouse L1210 cells allografted in female BDF1 mouse assessed as host mean survival time at 12.5 mg/kg, ip administered daily for 9 days as Klucel suspension starting 24 hrs after tumor inoculation relative to control; format: functional; details: route intraperitoneal; procedure, shortened: as §1
P388 [4] = assay: Antitumor activity against mouse P388 cells allografted in female CDF1 mouse assessed as change in body weight at 100 mg/kg, ip administered daily for 9 days as Klucel suspension starting 24 hrs after tumor inoculation; format: functional; details: route intraperitoneal
Procedure, shortened: (§3)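 Ascitic fluid carrying P388 cells was inoculated ip. Compound was given ip in nine daily doses, starting 24 h after inoculation, in Klucel (hydroxypropylcellulose) suspension or in saline with Tween-80. Body-weight difference (treated minus control) was recorded on day 5. Survival was scored as %T/C of median survival time, and 30-day survival counted as cure.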

L1210 [5] = assay: Antileukemic activity against mouse L1210 cells allografted in female BDF1 mouse assessed as host mean survival time at 200 mg/kg, ip administered daily for 9 days as Klucel suspension starting 24 hrs after tumor inoculation relative to control; format: functional; details: route intraperitoneal; procedure, shortened: as §1
P388 [6] = assay: Antitumor activity against mouse P388 cells allografted in female BDF1 mouse assessed as change in body weight at 25 mg/kg, ip administered daily for 9 days as Klucel suspension starting 24 hrs after tumor inoculation; format: functional; details: route intraperitoneal; procedure, shortened: as §3
P388 [7] = assay: Antitumor activity against mouse P388 cells allografted in female CDF1 mouse assessed as disease cures by measuring 30-days host survival at 50 mg/kg, ip administered daily for 9 days as Klucel suspension starting 24 hrs after tumor inoculation relative to control; format: functional; details: route intraperitoneal
Procedure, shortened: (§4)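 P388 leukemia given as an ascitic fluid cell inoculum, ip, to mice of the strain and sex in each line. Nine daily ip doses were given in a Klucel (hydroxypropylcellulose) suspension, starting 24 h after inoculation. Read-out is median survival time as %T/C, with >125 taken as significant; a "cure" means 30-day survival.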

L1210 [8] = assay: Antileukemic activity against mouse L1210 cells allografted in female BDF1 mouse assessed as change in body weight at 50 mg/kg, ip administered daily for 9 days as Klucel suspension starting 24 hrs after tumor inoculation; format: functional; details: route intraperitoneal
Procedure, shortened: (§5)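 Ascitic fluid carrying L1210 cells was inoculated ip. Compound was given ip as a Klucel (hydroxypropylcellulose) suspension in nine daily doses, starting 24 h after inoculation. Body-weight difference (treated minus control) was recorded on day 5. Survival was scored as %T/C of mean survival time.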

Mus musculus [9] = assay: Toxicity in female CDF1 mouse allografted with mouse P388 cells assessed as animal survival at 50 mg/kg, ip administered daily for 9 days as Klucel suspension starting 24 hrs after tumor inoculation; format: organism-based; design: dose 50 mg/kg, route intraperitoneal; details: in vivo; procedure, shortened: as §2
L1210 [10] = assay: Antileukemic activity against mouse L1210 cells allografted in female BDF1 mouse assessed as host mean survival time at 100 mg/kg, ip administered daily for 9 days as Klucel suspension starting 24 hrs after tumor inoculation relative to control; format: functional; details: route intraperitoneal; procedure, shortened: as §1
Mus musculus [11] = assay: Toxicity in female BDF1 mouse allografted with mouse L1210 cells assessed as animal survival at 12.5 mg/kg, ip administered daily for 9 days as Klucel suspension starting 24 hrs after tumor inoculation measured on fifth day; format: organism-based; design: dose 12.5 mg/kg, route intraperitoneal; details: in vivo
Procedure, shortened: (§6)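 Female BDF1 mice bearing ip ascitic L1210 inoculum got nine daily ip doses in a Klucel suspension, starting 24 h after tumor inoculation. Toxicity was scored as toxicity-day survivors out of the group, recorded on the fifth day. Animal weight difference (T − C) was also tabulated.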

P388 [12] = assay: Antitumor activity against mouse P388 cells allografted in female BDF1 mouse assessed as change in body weight at 12.5 mg/kg, ip administered daily for 9 days as Klucel suspension starting 24 hrs after tumor inoculation; format: functional; details: route intraperitoneal; procedure, shortened: as §3
Mus musculus [13] = assay: Toxicity in female BDF1 mouse allografted with mouse L1210 cells assessed as animal survival at 25 mg/kg, ip administered daily for 9 days as Klucel suspension starting 24 hrs after tumor inoculation measured on fifth day; format: organism-based; design: dose 25 mg/kg, route intraperitoneal; details: in vivo
Procedure, shortened: (§7)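 L1210 leukemia passaged as ascitic fluid and inoculated ip. Test agent given ip as a Klucel (hydroxypropylcellulose) suspension, nine daily doses starting 24 h after tumor inoculation. Acute toxicity read as toxicity-day survivors per group (out of 6), recorded on day 5. Animal weight difference T − C was also recorded. Follows NCI screening protocols.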

P388 [14] = assay: Antitumor activity against mouse P388 cells allografted in female CDF1 mouse assessed as disease cures by measuring 30-days host survival at 100 mg/kg, ip administered daily for 9 days as Klucel suspension starting 24 hrs after tumor inoculation relative to control; format: functional; details: route intraperitoneal; procedure, shortened: as §4
P388 [15] = assay: Antitumor activity against mouse P388 cells allografted in female CDF1 mouse assessed as change in body weight at 200 mg/kg, ip administered daily for 9 days as Klucel suspension starting 24 hrs after tumor inoculation; format: functional; details: route intraperitoneal; procedure, shortened: as §3
Mus musculus [16] = assay: Toxicity in female BDF1 mouse allografted with mouse L1210 cells assessed as animal survival at 100 mg/kg, ip administered daily for 9 days as Klucel suspension starting 24 hrs after tumor inoculation measured on fifth day; format: organism-based; design: dose 100 mg/kg, route intraperitoneal; details: in vivo; procedure, shortened: as §6
L1210 [17] = assay: Antileukemic activity against mouse L1210 cells allografted in female BDF1 mouse assessed as change in body weight at 12.5 mg/kg, ip administered daily for 9 days as Klucel suspension starting 24 hrs after tumor inoculation; format: functional; details: route intraperitoneal; procedure, shortened: as §5
P388 [18] = assay: Antitumor activity against mouse P388 cells allografted in female BDF1 mouse assessed as disease cures by measuring 30-days host survival at 12.5 mg/kg, ip administered daily for 9 days as Klucel suspension starting 24 hrs after tumor inoculation relative to control; format: functional; details: route intraperitoneal; procedure, shortened: as §4
L1210 [19] = assay: Antileukemic activity against mouse L1210 cells allografted in female BDF1 mouse assessed as change in body weight at 25 mg/kg, ip administered daily for 9 days as Klucel suspension starting 24 hrs after tumor inoculation; format: functional; details: route intraperitoneal; procedure, shortened: as §5
L1210 [20] = assay: Antileukemic activity against mouse L1210 cells allografted in female BDF1 mouse assessed as host mean survival time at 50 mg/kg, ip administered daily for 9 days as Klucel suspension starting 24 hrs after tumor inoculation relative to control; format: functional; details: route intraperitoneal; procedure, shortened: as §1
L1210 [21] = assay: Antileukemic activity against mouse L1210 cells allografted in female BDF1 mouse assessed as change in body weight at 200 mg/kg, ip administered daily for 9 days as Klucel suspension starting 24 hrs after tumor inoculation; format: functional; details: route intraperitoneal; procedure, shortened: as §5
Mus musculus [22] = assay: Toxicity in female BDF1 mouse allografted with mouse P388 cells assessed as animal survival at 12.5 mg/kg, ip administered daily for 9 days as Klucel suspension starting 24 hrs after tumor inoculation; format: organism-based; design: dose 12.5 mg/kg, route intraperitoneal; details: in vivo; procedure, shortened: as §2
Mus musculus [23] = assay: Toxicity in female BDF1 mouse allografted with mouse L1210 cells assessed as animal survival at 50 mg/kg, ip administered daily for 9 days as Klucel suspension starting 24 hrs after tumor inoculation measured on fifth day; format: organism-based; design: dose 50 mg/kg, route intraperitoneal; details: in vivo; procedure, shortened: as §7
L1210 [24] = assay: Antileukemic activity against mouse L1210 cells allografted in female BDF1 mouse assessed as change in body weight at 100 mg/kg, ip administered daily for 9 days as Klucel suspension starting 24 hrs after tumor inoculation; format: functional; details: route intraperitoneal; procedure, shortened: as §5
Mus musculus [25] = assay: Toxicity in female CDF1 mouse allografted with mouse P388 cells assessed as animal survival at 200 mg/kg, ip administered daily for 9 days as Klucel suspension starting 24 hrs after tumor inoculation; format: organism-based; design: dose 200 mg/kg, route intraperitoneal; details: in vivo; procedure, shortened: as §2
[26] = Cytotoxicity against human 9KB cells treated as ethanol solution; format: functional; details: read-out: ED50 (the source's name)
Procedure, shortened: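 Compound applied as an ethanol solution; activity read out as ED50 under the general screening protocol.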

P388 [27] = assay: Antitumor activity against mouse P388 cells allografted in female CDF1 mouse assessed as change in body weight at 50 mg/kg, ip administered daily for 9 days as Klucel suspension starting 24 hrs after tumor inoculation; format: functional; details: route intraperitoneal; procedure, shortened: as §3
Mus musculus [28] = assay: Toxicity in female CDF1 mouse allografted with mouse P388 cells assessed as animal survival at 100 mg/kg, ip administered daily for 9 days as Klucel suspension starting 24 hrs after tumor inoculation; format: organism-based; design: dose 100 mg/kg, route intraperitoneal; details: in vivo; procedure, shortened: as §2
P388 [29] = assay: Antitumor activity against mouse P388 cells allografted in female BDF1 mouse assessed as disease cures by measuring 30-days host survival at 25 mg/kg, ip administered daily for 9 days as Klucel suspension starting 24 hrs after tumor inoculation relative to control; format: functional; details: route intraperitoneal; procedure, shortened: as §4

For `CC(=O)OCc1c(COC(C)=O)c(-c2ccc(Cl)cc2)n2c1CCC2`, the T/C (L1210 [1]) was 102%, the Activity (Mus musculus [2]) was “Non-toxic” and the T/C (L1210 [3]) was 95%. The Activity (P388 [4]) was -3.3 g, the T/C (L1210 [5]) was 64% and the Activity (P388 [6]) was -0.2 g. For the same compound, the T/C (P388 [7]) was 118%, the Activity (L1210 [8]) was -1.8 g and the Activity (Mus musculus [9]) was “Non-toxic”. For the same compound, the T/C (L1210 [10]) was 76%, the Activity (Mus musculus [11]) was “Non-toxic” and the Activity (P388 [12]) was -0.6 g. The Activity (Mus musculus [13]) was “Non-toxic”, the T/C (P388 [14]) was 66% and the Activity (P388 [15]) was 0.5 g. The Activity (Mus musculus [16]) was “Non-toxic”, the Activity (L1210 [17]) was 0.7 g and the T/C (P388 [18]) was 119%. It also gave an Activity (L1210 [19]) of 0.6 g, a T/C (L1210 [20]) of 117% and an Activity (L1210 [21]) of -3.8 g. For the same compound, the Activity (Mus musculus [22]) was “Non-toxic”, the Activity (Mus musculus [23]) was “Non-toxic” and the Activity (L1210 [24]) was -3.8 g. For the same compound, the Activity (Mus musculus [25]) was “Toxic”, the EC50 [26] was > 2.8 µg/mL and the Activity (P388 [27]) was -1.9 g. For the same compound, the Activity (Mus musculus [28]) was “Non-toxic” and the T/C (P388 [29]) was 123%.
